Only some compounds are listed: those with a hit (about 5.4% of all), similar ones and a draw of the others.
Mdm2-MdmX inh: disrupts the human Mdm2-MdmX interaction; O15151+Q00987; SaOS-2 split-luciferase Mdm2/MdmX complementation, luminescence; inhibition, % at 8 µM; actives 3% (n = 330,000); AID 485346;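 active = inhibition of at least 50% at 8 µM in the primary screen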
Target sequence (O15151 whole entry, looked up): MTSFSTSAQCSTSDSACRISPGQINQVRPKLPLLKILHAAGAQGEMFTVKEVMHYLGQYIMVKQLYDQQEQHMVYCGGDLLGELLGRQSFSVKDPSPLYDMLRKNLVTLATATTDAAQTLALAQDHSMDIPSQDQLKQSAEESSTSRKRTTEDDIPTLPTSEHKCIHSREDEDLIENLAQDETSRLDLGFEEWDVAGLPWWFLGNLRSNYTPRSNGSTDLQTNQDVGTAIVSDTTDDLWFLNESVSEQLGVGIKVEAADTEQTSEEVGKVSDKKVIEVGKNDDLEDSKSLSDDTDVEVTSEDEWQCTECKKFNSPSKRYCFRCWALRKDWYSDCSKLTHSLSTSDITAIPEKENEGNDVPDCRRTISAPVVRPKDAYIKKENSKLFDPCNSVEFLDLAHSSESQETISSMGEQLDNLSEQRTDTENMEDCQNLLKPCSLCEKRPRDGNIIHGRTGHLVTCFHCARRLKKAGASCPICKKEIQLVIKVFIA
Target sequence (Q00987 whole entry, looked up): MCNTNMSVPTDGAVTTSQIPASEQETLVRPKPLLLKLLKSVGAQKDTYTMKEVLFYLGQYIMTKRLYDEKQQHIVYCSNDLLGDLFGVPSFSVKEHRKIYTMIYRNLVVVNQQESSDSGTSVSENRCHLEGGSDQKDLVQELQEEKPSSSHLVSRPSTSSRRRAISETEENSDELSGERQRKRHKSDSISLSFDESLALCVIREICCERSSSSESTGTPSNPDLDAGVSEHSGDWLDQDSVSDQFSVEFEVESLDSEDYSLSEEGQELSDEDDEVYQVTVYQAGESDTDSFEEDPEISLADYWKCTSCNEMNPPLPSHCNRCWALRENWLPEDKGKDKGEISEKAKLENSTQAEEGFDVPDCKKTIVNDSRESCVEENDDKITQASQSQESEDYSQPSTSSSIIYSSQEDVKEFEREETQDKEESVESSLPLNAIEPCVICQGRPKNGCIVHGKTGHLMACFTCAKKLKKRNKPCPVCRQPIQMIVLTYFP
SKKanGAS inh: inhibitors of SKKanGAS S. pyogenes growth in kanamycin (SK-promoter or general growth effect). BacTiter-Glo, 6 h. inhibition, % at 7.5 µM. actives 1.3% (n = 300,000). AID 1662;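 active = mean replicate score, as percent of positive control median, at least 50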;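 also: strain carries kanamycin resistance gene driven by streptokinase promoter and grows in 40 µg/ml kanamycin; loss of luminescence reflects streptokinase promoter inhibition or plain growth inhibition; 0% = median of DMSO wells and 100% = positive control at its reference dose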
T cruzi inh: T. cruzi replication inhibition; T. cruzi beta-gal in NIH3T3, luminescence, 90 h; inhibition, % (concentration not given with the values); actives 1.4% (n = 300,000); AID 1885;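 active = mean inhibition across valid replicates above about 55%, limit read from the data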;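 also: signal also drops with host cell toxicity which is not excluded here; 0% = plate median of DMSO wells and 100% = zero luminescence signal; higher percent means less beta-gal luminescence so fewer parasites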
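Incubation – ≥90 h infection period, 3 h prior cell attachment · System – NIH/3T3 fibroblasts plus reporter T. cruzi · Doses – compound pinned at 50 nL/well, DMSO · Read-out basis – percent inhibition of parasite-derived β-gal signal · Signal – luminescent β-galactosidase signal after 60 min lysis · Also added – 5000 T. cruzi trypomastigotes/well · Medium – Low-serum DMEM with 2% FBS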
aSyn UTR inh: 5' untranslated region of α-synuclein, MLPCN primary screen; alpha-synuclein 5'UTR reporter, inhibitor activity; inhibition, % (tested at 7.5 µM); actives 0.82% (n = 300,000); in the data active = inhibition above about 60%;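 also: H4 neuroglioblastoma cells stably carrying SNCA 5'UTR luciferase fusion; 0% = DMSO wells and 100% = positive control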
CSC inhib: cancer stem cell inhibition | actives 1.1% (n = 300,000) | AID 2717 | cancer stem cell-like cells viability, luminescence | inhibition, % at 7.5 µM; in the data active = inhibition above about 75%; tested in HMLE shEcad cells
Numbers without * were called inactive.

`Cc1nc(SCC(=O)NCCc2ccc(Cl)cc2)nc(C)c1C` gave Mdm2-MdmX inh -6.1, SKKanGAS inh 0.8, T cruzi inh 0.8, aSyn UTR inh -5.0 and CSC inhib -13.7.
For Cc1ccc(NC(=O)CCCNC(=O)c2ccc(Cl)cc2)nc1 the results were Mdm2-MdmX inh 21.9, SKKanGAS inh -7.2, T cruzi inh -8.9, aSyn UTR inh -46.3 and CSC inhib -6.8.
`CCn1c(O)c(C2=c3ccccc3=NC2=O)c2cc(Br)ccc21` gave Mdm2-MdmX inh 30.8, SKKanGAS inh 34.6, T cruzi inh 60.8*, aSyn UTR inh -23.4 and CSC inhib 22.8.
CCCCCC1CC(CC(=O)Nc2ccc([N+](=O)[O-])cc2)C(=O)O1 (configuration not stated) was read as Mdm2-MdmX inh 6.1, SKKanGAS inh -10.4, T cruzi inh -3.6, aSyn UTR inh 8.2 and CSC inhib -0.3.
Cc1ccccc1C1c2[nH]c3ccccc3c2CCN1CCCn1cccn1 (configuration not stated) was read as Mdm2-MdmX inh 14.9, SKKanGAS inh 0.1, T cruzi inh 8.5, aSyn UTR inh -3.3 and CSC inhib 2.2.
For O=C(N/N=C/c1ccccc1)c1cc(-c2ccc3c(c2)OCO3)n[nH]1 the results were Mdm2-MdmX inh 27.9, SKKanGAS inh -6.3, T cruzi inh 16.3, aSyn UTR inh -17.0 and CSC inhib 29.8.
CCOC(=O)c1sc2nc(CC(=O)OC)nc(N3CCN(c4ccc(OC)cc4)CC3)c2c1C was read as Mdm2-MdmX inh 1.3, SKKanGAS inh 18.0, T cruzi inh 63.1*, aSyn UTR inh 38.8 and CSC inhib 23.3.
Screening OCCN1CCN(c2ncnc3c2sc2nc(N4CCOCC4)c4c(c23)CCC4)CC1 returned Mdm2-MdmX inh 30.2, SKKanGAS inh 10.3, T cruzi inh 59.5*, aSyn UTR inh 24.5 and CSC inhib 42.8.
`Cc1ccc(SC2=C(Sc3ccc(C)cc3)C(=O)c3ccccc3C2=O)cc1` gave Mdm2-MdmX inh 11.0, SKKanGAS inh 32.7, T cruzi inh -29.0, aSyn UTR inh -12.6 and CSC inhib 78.0*.
`O=C(NCC(c1ccco1)N1CCCC1)c1cc(S(=O)(=O)N2CCOCC2)ccc1Cl` (configuration not stated) gave Mdm2-MdmX inh 6.4.
O=[N+]([O-])c1ccc(S(=O)(=O)Nc2ccc(-c3ccc(N4CCCC4)nn3)cc2)cc1 was read as Mdm2-MdmX inh -0.6, SKKanGAS inh 3.1, T cruzi inh 55.3*, aSyn UTR inh -17.1 and CSC inhib 19.4.
`CCc1ccc(Nc2n[n+](-c3ccccc3)c(-c3ccc(OCc4ccccc4)cc3)s2)cc1` gave Mdm2-MdmX inh 25.7, SKKanGAS inh 6.7, T cruzi inh 54.9*, aSyn UTR inh -61.8 and CSC inhib 26.7.
For CC(=O)Nc1cccc(-c2csc(N)n2)c1 the results were Mdm2-MdmX inh 6.3, SKKanGAS inh -2.1, T cruzi inh -7.1, aSyn UTR inh -10.7 and CSC inhib 13.1.
`Cc1sc(NC(=S)NC(=O)C(C)(C)C)c(C(N)=O)c1C` gave Mdm2-MdmX inh -20.2, SKKanGAS inh 4.8, T cruzi inh 12.5, aSyn UTR inh -67.5 and CSC inhib -0.4.
`C=CCOc1nc(N(C)C)nc(N(C)C)n1` gave Mdm2-MdmX inh 10.9, SKKanGAS inh -4.1, T cruzi inh -2.9, aSyn UTR inh -0.1 and CSC inhib -16.0.
For Oc1cccc(Nc2c3ccccc3nc3ccccc23)c1 the results were Mdm2-MdmX inh 28.9, SKKanGAS inh 4.2, T cruzi inh 70.5*, aSyn UTR inh -80.6 and CSC inhib 55.5.
For CC1CC(C)CN(CCOCCSc2ccccc2)C1 (configuration not stated) the results were Mdm2-MdmX inh -9.7, SKKanGAS inh 6.3, T cruzi inh 60.0*, aSyn UTR inh 3.1 and CSC inhib 28.7.
For CCCOc1ccc2cc(-c3ccccn3)c(=O)oc2c1 the results were Mdm2-MdmX inh 17.9, SKKanGAS inh 10.1, T cruzi inh -17.3, aSyn UTR inh 77.2* and CSC inhib 26.3.
For CN(CC(=O)Nc1ccc(F)cc1)C(=O)c1ccc(OCc2cn3ccccc3n2)cc1 the results were Mdm2-MdmX inh 0.0.
For Cc1ccc(C(=O)c2cccc(N)c2)cc1C the results were Mdm2-MdmX inh 7.2, SKKanGAS inh 3.5, T cruzi inh 2.6, aSyn UTR inh 82.0* and CSC inhib -2.4.

Screening data as filed in PubChem.
